Assay results reported in article PMC5102769 (Neurobiology of disease, 2016).
Like-named read-outs stand apart in the source and are kept apart here.

Molecular target: T1, ENT1 (Mus musculus, UniProt Q9JIM1)
T1 sequence (Q9JIM1 1-460): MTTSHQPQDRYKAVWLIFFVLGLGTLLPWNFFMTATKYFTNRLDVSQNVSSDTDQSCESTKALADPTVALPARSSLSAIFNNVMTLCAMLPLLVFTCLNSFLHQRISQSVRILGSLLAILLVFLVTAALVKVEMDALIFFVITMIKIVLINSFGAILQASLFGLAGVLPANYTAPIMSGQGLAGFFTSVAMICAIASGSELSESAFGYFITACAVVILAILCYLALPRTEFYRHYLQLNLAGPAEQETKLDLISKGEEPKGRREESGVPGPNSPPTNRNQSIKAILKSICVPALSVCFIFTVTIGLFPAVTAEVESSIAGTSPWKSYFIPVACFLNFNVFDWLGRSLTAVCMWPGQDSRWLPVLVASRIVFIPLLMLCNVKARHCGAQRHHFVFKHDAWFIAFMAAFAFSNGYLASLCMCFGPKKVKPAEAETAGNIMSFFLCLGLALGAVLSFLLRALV
Assay type: binding
Conditions: striatum; for Kd: read-out: KD (affinity)
Summary of the method: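 Striata from 12-month-old heterozygous zQ175 and WT littermate mice were homogenized in 50 mM Tris-HCl pH 7.4 with protease inhibitors, then membranes were pelleted at 100,000 g (45 min, 4°C) and washed twice. Membranes (0.2 mg protein/ml) were incubated with increasing [3H]NBTI in 50 mM Tris-HCl pH 7.4 with 2 I.U./ml adenosine deaminase. Unlabeled NBTI defined non-specific binding. Bound ligand was separated by rapid filtration and counted by scintillation. n = 8–10/group, means ± S.E.M.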

O=[N+]([O-])c1ccc(CSc2ncnc3c2ncn3[C@@H]2O[C@H](CO)[C@@H](O)[C@H]2O)cc1 [[^3H]NBTI, [^3H]-S-(4-Nitrobenzyl)-6-thioinosine]
Bmax (number of binding sites) (WT littermates of zQ175 mice): 0.27 ± 0.03 pmol/mg of protein | Kd (WT littermates of zQ175 mice): 0.11 ± 0.01 nM | Kd (zQ175 mice (HET, 12-month old)): 0.11 ± 0.03 nM | Bmax (number of binding sites) (zQ175 mice (HET, 12-month old)): 0.35 ± 0.02 pmol/mg protein
